Measured values reported in ChEMBL document CHEMBL3045505, “Antifungal activity of strawberry fruit volatile compounds against Colletotrichum acutatum” (2007).
Calls of active or inactive are those of the source. The rule behind the calls is not given here.

Tests used:
Colletotrichum acutatum [1] = test: Antifungal activity against Colletotrichum acutatum assessed as inhibition of germination at 25 degC measured after 4 to 24 hr; assay type: functional
How it was run: (§1)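 C. acutatum CECT 20240 conidia (PDA, 25 °C, continuous light, 7 days) as a 100 µL droplet of 5 × 10^5 conidia mL-1 on Parafilm-covered slides in sealed Petri dishes. Volatile applied to filter paper in the vapour phase at ≥4 doses, 0.13–1351.35 µL L-1, with water control. Incubated at 25 °C and scored microscopically at 4 and 24 h. Five dishes per dose, experiment run twice.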

Colletotrichum acutatum [2] = test: Antifungal activity against Colletotrichum acutatum assessed as inhibition of appressorium pigmentation at 25 degC measured after 4 to 24 hr; assay type: functional; how it was run: as §1
Colletotrichum acutatum [3] = test: Antifungal activity against Colletotrichum acutatum assessed as inhibition of microcyclic conidiation at 25 degC measured after 4 to 24 hr; assay type: functional; how it was run: as §1
Colletotrichum acutatum [4] = test: Antifungal activity against Colletotrichum acutatum assessed as inhibition of appressorium formation at 25 degC measured after 4 to 24 hr; assay type: functional; how it was run: as §1
Colletotrichum acutatum [5] = test: Antifungal activity against Colletotrichum acutatum assessed as inhibition of pore appressorial formation at 25 degC measured after 4 to 24 hr; assay type: functional; how it was run: as §1
Colletotrichum acutatum [6] = test: Antifungal activity against Colletotrichum acutatum assessed as inhibition of mycelial growth at 25 degC measured after 8 days; assay type: functional
How it was run: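 A 5 mm PDA mycelial disc was placed in a sealed 74 mL dish holding 20 mL PDA. Volatile on filter paper under the lid at ≥6 doses, 33.78–1351.35 µL L-1, with extra doses for some compounds; water control. Colony diameter read after 8 days at 25 °C; five dishes per dose, run twice. MID, ID95 and ID50 from probit regression on log dose.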

Colletotrichum acutatum [7] = test: Antifungal activity against Colletotrichum acutatum assessed as disruption of plasma membrane at 33.78 ul/L by transmission electrol microscopy; assay type: functional, organism-based
Colletotrichum acutatum [8] = test: Antifungal activity against Colletotrichum acutatum inoculated in strawberry fruits assessed as fruit damaging at 4 ul/L measured after 7 days; assay type: functional, organism-based
How it was run: (§2)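 Strawberry fruits (cv. Camarosa) at commercial maturity inoculated with 10^6 conidia mL-1. Filter paper carrying 4, 5, 10, 20 or 50 µL L-1 volatile placed next to the fruit; inoculated untreated fruit as control. Kept at 25 °C under continuous light; damage rated at 7 days (0 = intact, 1 = covered with mycelia). Eight replicates, mean ± SE.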

Colletotrichum acutatum [9] = test: Antifungal activity against Colletotrichum acutatum assessed as high disorganization of cell components at 33.78 ul/L by transmission electrol microscopy; assay type: functional, organism-based
Colletotrichum acutatum [10] = test: Antifungal activity against Colletotrichum acutatum inoculated in strawberry fruits assessed as fruit damaging at >=20 ul/L measured after 7 days; assay type: functional; how it was run: as §2
Colletotrichum acutatum [11] = test: Antifungal activity against Colletotrichum acutatum assessed as disruption of cell wall at 33.78 ul/L by transmission electrol microscopy; assay type: functional, organism-based
Colletotrichum acutatum [12] = test: Antifungal activity against Colletotrichum acutatum inoculated in strawberry fruits assessed as fruit damaging at 5 ul/L measured after 7 days; assay type: functional, organism-based; how it was run: as §2
Colletotrichum acutatum [13] = test: Antifungal activity against Colletotrichum acutatum inoculated in strawberry fruits assessed as fruit damaging at 10 ul/L measured after 7 days; assay type: functional; how it was run: as §2

| Compound | MID (Colletotrichum acutatum [1]) [uL/L] | MID (Colletotrichum acutatum [2]) [uL/L] | MID (Colletotrichum acutatum [3]) [uL/L] | MID (Colletotrichum acutatum [4]) [uL/L] | MID (Colletotrichum acutatum [5]) [uL/L] | ID50 (Colletotrichum acutatum [6]) [uL/L] | ID95 (Colletotrichum acutatum [6]) [uL/L] | MID (Colletotrichum acutatum [6]) [uL/L] | Activity (Colletotrichum acutatum [7]) | Activity (Colletotrichum acutatum [8]) | Activity (Colletotrichum acutatum [9]) | Activity (Colletotrichum acutatum [10]) [%] | Activity (Colletotrichum acutatum [11]) | Activity (Colletotrichum acutatum [12]) | Activity (Colletotrichum acutatum [13]) [%] |
| --- | --- | --- | --- | --- | --- | --- | --- | --- | --- | --- | --- | --- | --- | --- | --- |
| CCC/C=C/CO | 135.13 | 33.78 | 135.13 | 33.78 | 33.78 | 151.76 | 253.78 | 268.92 |  |  |  |  |  |  |  |
| CC/C=C\CCOC(C)=O [(Z)-hex-3-en-1-yl acetate] | 337.84 | 135.13 | 337.84 | 337.84 | 135.13 | 503.11 | 2063.11 | 2476.35 |  |  |  |  |  |  |  |
| CCCCCC=O [HEXANAL] | 33.78 | 6.76 | 33.78 | 33.78 | 6.76 | 151.35 | 256.49 | 272.16 |  |  |  |  |  |  |  |
| CCC/C=C/C=O | 6.76 | 1.35 | 6.76 | 6.76 | 1.35 | 26.89 | 32.97 | 33.65 | Active | inactive | Active | 100 | Active | inactive | 87.5 |
| CC/C=C\CCO [CIS-3-HEXENOL] | 337.84 | 135.13 | 337.84 | 337.84 | 135.13 | 230.14 | 595 | 640.54 |  |  |  |  |  |  |  |
| CCCCCCO [1-HEXANOL] | 337.84 | 33.78 | 337.84 | 337.84 | 33.78 | 151.35 | 255.14 | 270.27 |  |  |  |  |  |  |  |
| CCC/C=C/COC(C)=O | 337.84 | 135.13 | 337.84 | 337.84 | 135.13 | 221.62 | 584.86 | 651.35 |  |  |  |  |  |  |  |
| CCCCCCOC(C)=O [HEXYL ACETATE] | 1351.35 | 337.84 | 1351.35 | 1351.35 | 337.84 | 718.65 | 5100.41 | 6441.89 |  |  |  |  |  |  |  |
